Source: ChEMBL document CHEMBL1275556, “High prevalence of plasmid-mediated quinolone resistance genes qnr and aac(6')-Ib-cr in clinical isolates of Enterobacteriaceae from nine teaching hospitals in China” (2008)
≈ marks a conversion by molar mass, not a printed value.

Tests used:
[1] = system: Enterobacter cloacae; experiment: Antimicrobial activity against aac(6')-Ib-cr-negative Enterobacter cloacae SH39T harboring qnrA gene by agar dilution method in presence of Tazobactam; type: functional
Procedure, shortened: (§1)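 MICs were determined by the CLSI agar dilution method (M7-A7) and interpreted against CLSI M100-S17 breakpoints.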

[2] = system: Citrobacter freundii; experiment: Antimicrobial activity against aac(6')-Ib-cr-positive Citrobacter freundii TJ15 harboring GyrA T83I, ParC S80I mutant, wild-type GyrB, qnrB genes by agar dilution method in presence of Tazobactam; type: functional; procedure, shortened: as §1
[3] = system: Escherichia coli; experiment: Antimicrobial activity against Escherichia coli J53 harboring wild-type GyrA, ParC, GyrB genes by agar dilution method in presence of beta-lactamase inhibitor Tazobactam; type: functional
Procedure, shortened: (§2)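 MICs measured by CLSI agar dilution (M7-A7) and interpreted against CLSI M100-S17 breakpoints. Strains were clinical Enterobacteriaceae isolates or the azide-resistant E. coli J53 recipient.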

[4] = system: Klebsiella pneumoniae; experiment: Antimicrobial activity against aac(6')-Ib-cr-positive Klebsiella pneumoniae WH99T harboring qnrB gene by agar dilution method in presence of Tazobactam; type: functional
Procedure, shortened: (§3)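 Transconjugants were made by conjugating a qnr/aac(6')-Ib-cr donor with azide-resistant E. coli J53. Selection used Trypticase soy agar with sodium azide 150 µg/ml and sulfamethoxazole 180 µg/ml. […] MICs were read by CLSI agar dilution (M7-A7) and interpreted per M100-S17.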

[5] = system: Citrobacter freundii; experiment: Antimicrobial activity against aac(6')-Ib-cr-negative Citrobacter freundii JN64T harboring qnrA gene by agar dilution method in presence of Tazobactam; type: functional; procedure, shortened: as §1
[6] = system: Escherichia coli; experiment: Antimicrobial activity against aac(6')-Ib-cr-positive Escherichia coli FJ3 harboring GyrA S83L, ParC S80R mutant, wild-type GyrB and qnrB genes by agar dilution method in presence of Tazobactam; type: functional; procedure, shortened: as §2
[7] = system: Citrobacter freundii; experiment: Antimicrobial activity against aac(6')-Ib-cr-positive Citrobacter freundii JS33T harboring qnrA gene by agar dilution method in presence of Tazobactam; type: functional; procedure, shortened: as §1
[8] = system: Klebsiella pneumoniae; experiment: Antimicrobial activity against aac(6')-Ib-cr-positive Klebsiella pneumoniae JN41T harboring qnrB gene by agar dilution method in presence of Tazobactam; type: functional; procedure, shortened: as §3
[9] = system: Citrobacter freundii; experiment: Antimicrobial activity against aac(6')-Ib-cr-positive Citrobacter freundii PU55 harboring GyrA T83I, ParC S80I mutant, wild-type GyrB, qnrA genes by agar dilution method in presence of Tazobactam; type: functional
Procedure, shortened: (§4)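 MICs were determined by CLSI agar dilution (M7-A7) and interpreted by CLSI M100-S17 breakpoints. The curator's line names the β-lactamase inhibitor added.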

[10] = system: Enterobacter cloacae; experiment: Antimicrobial activity against aac(6')-Ib-cr-negative Enterobacter cloacae FJ67T harboring qnrS gene by agar dilution method in presence of Tazobactam; type: functional; procedure, shortened: as §1
[11] = system: Enterobacter cloacae; experiment: Antimicrobial activity against aac(6')-Ib-cr-positive Enterobacter cloacae FJ63 harboring GyrA S83I, GyrA D87A, ParC S80I mutant, wild-type GyrB and qnrS genes by agar dilution method in presence of Tazobactam; type: functional; procedure, shortened: as §1
[12] = system: Enterobacter cloacae; experiment: Antimicrobial activity against aac(6')-Ib-cr-positive Enterobacter cloacae FJ63T harboring qnrS gene by agar dilution method in presence of Tazobactam; type: functional; procedure, shortened: as §1
[13] = system: Escherichia coli; experiment: Antimicrobial activity against aac(6')-Ib-cr-negative Escherichia coli PU12T harboring wild-type GyrA, GyrB, ParC and qnrS genes by agar dilution method in presence of clavulanic acid; type: functional
Procedure, shortened: (§5)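 Transconjugants came from conjugation of qnr and/or aac(6')-Ib-cr-carrying donors with azide-resistant E. coli J53. […] MICs were determined by CLSI agar dilution (M7-A7) and interpreted by M100-S17.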

[14] = system: Citrobacter freundii; experiment: Antimicrobial activity against aac(6')-Ib-cr-positive Citrobacter freundii JS33 harboring GyrA T83I mutant, wild-type ParC, GyrB, qnrA and qnrB genes by agar dilution method in presence of clavulanic acid; type: functional; procedure, shortened: as §4
[15] = system: Klebsiella pneumoniae; experiment: Antimicrobial activity against aac(6')-Ib-cr-positive Klebsiella pneumoniae GZ40T harboring qnrB gene by agar dilution method
[16] = system: Escherichia coli; experiment: Antimicrobial activity against aac(6')-Ib-cr-negative Escherichia coli PU12T harboring wild-type GyrA, GyrB, ParC and qnrS genes by agar dilution method; type: functional; procedure, shortened: as §1
[17] = system: Klebsiella pneumoniae; experiment: Antimicrobial activity against aac(6')-Ib-cr-positive Klebsiella pneumoniae GZ40 harboring GyrA S83I, ParC S80I mutant, wild-type GyrB and qnrB genes by agar dilution method in presence of clavulanic acid; type: functional; procedure, shortened: as §2
[18] = system: Enterobacter cloacae; experiment: Antimicrobial activity against aac(6')-Ib-cr-negative Enterobacter cloacae GZ51T harboring qnrA gene by agar dilution method; type: functional
[19] = system: Klebsiella pneumoniae; experiment: Antimicrobial activity against aac(6')-Ib-cr-positive Klebsiella pneumoniae JN41T harboring qnrB gene by agar dilution method; type: functional; procedure, shortened: as §3
[20] = system: Enterobacter cloacae; experiment: Antimicrobial activity against aac(6')-Ib-cr-positive Enterobacter cloacae FJ63 harboring GyrA S83I, GyrA D87A, ParC S80I mutant, wild-type GyrB and qnrS genes by agar dilution method in presence of clavulanic acid; type: functional; procedure, shortened: as §1
[21] = system: Citrobacter freundii; experiment: Antimicrobial activity against aac(6')-Ib-cr-negative Citrobacter freundii JN64 harboring GyrA T83I, wild-type ParC, GyrB and qnrA genes by agar dilution method; type: functional; procedure, shortened: as §1
[22] = system: Citrobacter freundii; experiment: Antimicrobial activity against aac(6')-Ib-cr-positive Citrobacter freundii PU55T harboring wild-type GyrA, ParC, GyrB and qnrA genes by agar dilution method in presence of clavulanic acid; type: functional; procedure, shortened: as §5
[23] = system: Klebsiella pneumoniae; experiment: Antimicrobial activity against aac(6')-Ib-cr-positive Klebsiella pneumoniae WH99T harboring qnrB gene by agar dilution method in presence of clavulanic acid; type: functional; procedure, shortened: as §5
[24] = system: Enterobacter cloacae; experiment: Antimicrobial activity against aac(6')-Ib-cr-negative Enterobacter cloacae GZ51 harboring qnrA gene by agar dilution method; type: functional
[25] = system: Klebsiella pneumoniae; experiment: Antimicrobial activity against aac(6')-Ib-cr-positive Klebsiella pneumoniae SY26T harboring wild-type GyrA, ParC, GyrB and qnrB genes by agar dilution method in presence of clavulanic acid; type: functional; procedure, shortened: as §5
[26] = system: Citrobacter freundii; experiment: Antimicrobial activity against aac(6')-Ib-cr-positive Citrobacter freundii PU55 harboring GyrA T83I, ParC S80I mutant, wild-type GyrB, qnrA genes by agar dilution method in presence of clavulanic acid; type: functional; procedure, shortened: as §1
[27] = system: Escherichia coli; experiment: Antimicrobial activity against Escherichia coli J53 harboring wild-type GyrA, ParC, GyrB genes by agar dilution method in presence of beta-lactamase inhibitor clavulanic acid; type: functional; procedure, shortened: as §4
[28] = system: Klebsiella pneumoniae; experiment: Antimicrobial activity against aac(6')-Ib-cr-negative Klebsiella pneumoniae SY22T harboring qnrS gene by agar dilution method in presence of clavulanic acid; type: functional; procedure, shortened: as §5
[29] = system: Enterobacter cloacae; experiment: Antimicrobial activity against aac(6')-Ib-cr-negative Enterobacter cloacae FJ61T harboring qnrS gene by agar dilution method; type: functional
[30] = system: Enterobacter cloacae; experiment: Antimicrobial activity against aac(6')-Ib-cr-negative Enterobacter cloacae GZ47T harboring qnrB gene by agar dilution method in presence of clavulanic acid; type: functional; procedure, shortened: as §1

What does the source list for CCN1CCN(C(=O)N[C@@H](C(=O)N[C@@H]2C(=O)N3[C@@H]2SC(C)(C)[C@@H]3C(=O)O)c2ccccc2)C(=O)C1=O [PIPERACILLIN]?
MIC [1]: 1 µg/mL; MIC [2]: 4 µg/mL; MIC [3]: 1 µg/mL; MIC [4]: 2 µg/mL; MIC [5]: 4 µg/mL; MIC [6]: 2 µg/mL; MIC [7]: 4 µg/mL; MIC [8]: 2 µg/mL; MIC [9]: 64 µg/mL; MIC [10]: 1 µg/mL; MIC [11]: > 256 µg/mL; MIC [12]: 2 µg/mL

Which MIC [13] does the source give for CO/N=C(\C(=O)N[C@@H]1C(=O)N2C(C(=O)O)=C(COC(C)=O)CS[C@H]12)c1csc(N)n1 [CEFOTAXIME] here?
Its MIC is 0.032 µg/mL.

And the MIC [14]?
Its MIC is 64 µg/mL.

And the MIC [15]?
The MIC was 0.032 µg/mL (≈ 0.0703 µM).

What about the MIC [16] of the same compound?
Its MIC is 16 µg/mL (≈ 35.1 µM).

What about the MIC [17] of the same compound?
Its MIC is 0.5 µg/mL.

And the MIC [18]?
Its MIC is 32 µg/mL (≈ 70.3 µM).

And the MIC [19]?
The MIC was 16 µg/mL (≈ 35.1 µM).

And the MIC [20]?
The MIC was 1 µg/mL.

What about the MIC [21] of the same compound?
The MIC was 256 µg/mL (≈ 562 µM).

What about the MIC [22] of the same compound?
The MIC was 0.032 µg/mL.

And the MIC [23]?
Its MIC is 0.064 µg/mL.

What about the MIC [24] of the same compound?
The MIC was 64 µg/mL (≈ 141 µM).

What about the MIC [25] of the same compound?
The MIC was 0.032 µg/mL.

And the MIC [26]?
The MIC was 256 µg/mL.

What about the MIC [27] of the same compound?
Its MIC is 0.032 µg/mL.

What about the MIC [28] of the same compound?
Its MIC is 0.032 µg/mL.

What about the MIC [29] of the same compound?
The MIC was 0.032 µg/mL (≈ 0.0703 µM).

What about the MIC [30] of the same compound?
The MIC was 0.5 µg/mL.
